Broadly, the inhibition is the percentage by which the read-out fell short of the control. Read a low inhibition as a weak effect. As a reminder, the IC50 is the concentration needed to halve the response being measured. A low value points to inhibition by little substance.

The target of the first assay is Kynurenine 3-monooxygenase (Rattus norvegicus) (UniProt O88867). The assay is described as follows: Inhibition of Kynurenine-3-hydroxylase enzyme isolated from the rat liver at 10 uM.
Sequence of Kynurenine 3-monooxygenase (Rattus norvegicus) (O88867 whole entry, looked up): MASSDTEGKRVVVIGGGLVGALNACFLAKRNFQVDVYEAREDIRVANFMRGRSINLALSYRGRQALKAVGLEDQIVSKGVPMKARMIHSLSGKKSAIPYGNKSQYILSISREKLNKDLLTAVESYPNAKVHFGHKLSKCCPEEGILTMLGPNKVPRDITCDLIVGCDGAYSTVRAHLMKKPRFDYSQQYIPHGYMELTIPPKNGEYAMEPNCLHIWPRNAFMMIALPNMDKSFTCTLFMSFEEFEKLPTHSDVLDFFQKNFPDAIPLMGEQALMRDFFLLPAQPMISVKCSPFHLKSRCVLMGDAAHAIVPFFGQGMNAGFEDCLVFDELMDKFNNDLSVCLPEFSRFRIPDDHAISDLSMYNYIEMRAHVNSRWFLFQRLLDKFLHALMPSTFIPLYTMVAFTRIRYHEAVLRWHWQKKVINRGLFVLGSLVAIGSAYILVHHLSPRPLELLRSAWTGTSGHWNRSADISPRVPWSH
`O=C(O)C(=O)/C=C(\O)c1ccccc1Cl` had an inhibition of 33%.
As for `COC(=O)C(=N)/C=C(\O)c1ccc(Cl)cc1`, the inhibition is 13%.
Compound `COC(=O)C(=N)/C=C(\O)c1ccc(Br)cc1` registered an inhibition of 0%.
`O=C(O)C(=O)/C=C(\O)c1cccc(Cl)c1Cl` had an inhibition of 33%.
The compound `N/C(=C\C(=O)c1ccccc1Cl)C(=O)O` gave an inhibition of 19%.
On the same count and under the same terms, the same measure for `N/C(=C\C(=O)c1ccccc1)C(=O)O`: 17%; for `COC(=O)C(=N)/C=C(\O)c1ccc(F)c(Cl)c1`: 4%; for `COC(=O)C(=N)/C=C(\O)c1cccc(Cl)c1Cl`: 33%.
For the compound `COC(=O)C(=O)/C=C(\O)c1ccccc1Cl`, the inhibition stood at 31%.
The same measure, in the same setting: the same measure for `COC(=O)C(=N)/C=C(\O)c1cccc(F)c1`: 0%.
`O=C(O)C(=O)/C=C(\O)c1ccccc1[N+](=O)[O-]` displayed an inhibition of 24%.
Still for that read-out and setting: the same measure for `COC(=O)C(=O)/C=C(\O)c1ccccc1`: 23%; for `COC(=O)C(=N)/C=C(\O)c1ccc(Cl)c(C)c1`: 0%.
As to `N/C(=C\C(=O)c1cccc(Cl)c1Cl)C(=O)O`, the inhibition came out at 32%.
`COC(=O)C(=N)/C=C(\O)c1ccc(Cl)c(Cl)c1`: the inhibition was found to be 37%.
Same read-out and setting: the same measure for `COC(=O)C(=N)/C=C(\O)c1ccc(C)cc1`: 4%; for `N/C(=C\C(=O)c1ccc(F)cc1)C(=O)O`: 41%.
On the same count and under the same terms, the same measure for `COC(=O)C(=O)/C=C(\O)c1ccc(F)cc1`: 22%; for `N/C(=C\C(=O)c1ccc(Cl)cc1)C(=O)O`: 33%.
With `O=C(O)C(=O)/C=C(\O)c1ccccc1`, the inhibition was 0%.
Turning to `COC(=O)C(=N)/C=C(\O)c1cccc(Br)c1`, the inhibition was 0%.
In turn, `COC(=O)C(=N)/C=C(\O)c1ccc(F)cc1` displayed an inhibition of 1%.
As to `COC(=O)C(=N)/C=C(\O)c1ccccc1Cl`, the inhibition was found to be 31%.
Compound `COC(=O)C(=O)/C=C(\O)c1ccc(Cl)cc1` yielded an inhibition of 38%.
On to `COC(=O)C(=O)/C=C(\O)c1ccccc1[N+](=O)[O-]`, for which the inhibition was found to be 1%.
With `COC(=O)C(=O)/C=C(/O)c1ccc(C)cc1`, the inhibition amounted to 12%.
`COC(=O)C(=N)/C=C(\O)c1ccccc1` came in with an inhibition of 3%.
On to `COC(=O)C(=O)/C=C(\O)c1cccc(Cl)c1Cl`, for which the inhibition came out at 14%.

The target of another assay is Kynurenine 3-monooxygenase (Rattus norvegicus, UniProt O88867). The assay is described as follows: Inhibition of Kynurenine-3-hydroxylase enzyme isolated from the rat liver. The method in brief: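 Enzyme source: P2 mitochondrial pellet from rat liver, resuspended in 0.32 M sucrose. Activity measured as ³HOH release from 3-[³H]-L-kynurenine at its K_m concentration, 37 °C, under conditions linear with time and enzyme protein. Five inhibitor concentrations tested. IC50 taken as the mean of at least 2 experiments run in duplicate, with variation <20%.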
Sequence of Kynurenine 3-monooxygenase (O88867 whole entry): as the sequence (O88867 whole entry, looked up) above
`COC(=O)C(=N)/C=C(\O)c1cccc(Cl)c1` displayed a half-maximal inhibitory concentration (IC50) of 7.9 µM.
Same read-out and setting: the same measure for `N/C(=C\C(=O)c1ccc(F)c(Cl)c1)C(=O)O`: 0.82 µM; for `O=C(O)C(=O)/C=C(\O)c1ccc(F)c(Cl)c1`: 0.27 µM.
`Cc1cc(/C(O)=C/C(=O)C(=O)O)ccc1Cl` displayed an IC50 of 1.7 µM.
Regarding `COC(=O)C(=O)/C=C(\O)c1cccc(F)c1`, it took 1.6 µM to reach half-maximal inhibition (IC50).
As for `N/C(=C\C(=O)c1ccc(Cl)c(Cl)c1)C(=O)O`, the IC50 came to 1 µM. Against the preceding compound, the IC50 is about 1.6-fold lower.
The compound `N/C(=C\C(=O)c1cccc(Cl)c1)C(=O)O` came in with an IC50 of 2.4 µM.
`COC(=O)C(=O)/C=C(\O)c1ccc(Cl)c([N+](=O)[O-])c1` gave an IC50 of 11.2 µM.
Still for that read-out and setting: the same measure for `COC(=O)C(=O)/C=C(\O)c1cccc(Cl)c1`: 1.9 µM; for `COC(=O)C(=O)/C=C(\O)c1ccc(Br)cc1`: 1.9 µM.
Take `COC(=O)C(=O)/C=C(\O)c1ccc(F)c(Cl)c1`: the IC50 amounted to 2.6 µM.
Turning to `O=C(O)C(=O)/C=C(\O)c1ccc(Cl)cc1`, it took 3 µM to reach half-maximal inhibition (IC50).
As for `O=C(O)C(=O)/C=C(\O)c1cccc(Cl)c1`, the IC50 was found to be 0.32 µM.
In the case of `N[C@@H](CC(=O)c1cccc([N+](=O)[O-])c1)C(=O)O`, inhibition was half-maximal at 4 µM (IC50).
`O=C(O)C(=O)/C=C(\O)c1ccc(Cl)c([N+](=O)[O-])c1` gave an IC50 of 2 µM.
Still for that read-out and setting: the same measure for `COC(=O)C(=N)/C=C(\O)c1ccc(F)c(F)c1`: 3.6 µM; for `COC(=O)C(=O)/C=C(\O)c1cccc(F)c1F`: 8.1 µM.
`N/C(=C\C(=O)c1ccc(F)c(F)c1)C(=O)O`: half-maximal inhibition (IC50) was put at 1.5 µM.
The compound `O=C(O)C(=O)/C=C(\O)c1cccc(Br)c1` gave a concentration for half-maximal inhibition (IC50) of 1.7 µM.
In the case of `COC(=O)C(=O)/C=C(\O)c1cccc(Br)c1`, the IC50 amounted to 2.1 µM.
Still for that read-out and setting: the same measure for `COC(=O)C(=O)/C=C(\O)c1ccc(Cl)c(Cl)c1`: 1.9 µM; for `COC(=O)C(=O)/C=C(\O)c1ccc(Cl)c(C)c1`: 4.9 µM.
The compound `COC(=O)C(=O)/C=C(\O)c1ccc(F)c(F)c1` yielded a half-inhibitory concentration (IC50) of 3.3 µM. This IC50 and that of the compound before are within 1.5-fold of each other.
The compound `NC(CC(=O)c1cccc([N+](=O)[O-])c1)C(=O)O` (racemic) showed an IC50 of 8 µM.
`O=C(O)C(=O)/C=C(\O)c1ccc(F)c(F)c1`: the IC50 came out at 0.12 µM.
On the same count and under the same terms, the same measure for `O=C(O)C(=O)/C=C(\O)c1cccc(F)c1`: 0.58 µM.

These data come from ChEMBL document CHEMBL1133168, “Synthesis and SAR of 4-aryl-2-hydroxy-4-oxobut-2-enoic acids and esters and 2-amino-4-aryl-4-oxobut-2-enoic acids and esters: potent inhibitors of kynurenine-3-hydroxylase as potential neuroprotective agents” (J Med Chem, 2000).
